Activity calls are given as the source filed them.
Columns and labels:
COLO 320 = experiment: Inhibition of colony formation in human COLO 320 cells at 500 to 1000 nM by crystal violet staining analysis; type: functional, cell-based; conditions: dose 500-1000 nM
Procedure, shortened: (§1)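 Exponentially growing cells (1-2x10^3) plated in six-well plates; after 48 h treated with indicated concentrations for 3–5 days, then methanol-fixed and crystal violet stained. Cell lines maintained at 37 °C, 5% CO2 in serum-supplemented medium, STR-validated, mycoplasma-tested, <15 passages.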

[1] = molecular target: Bromodomain-containing protein 4 (Homo sapiens) (UniProt O60885); conditions: SW480, dose 500-1000 nM, time 24.0 hrs
HCT-116 [2] = experiment: Inhibition of colony formation in human HCT116 p53-/- cells at 500 to 1000 nM by crystal violet staining analysis; type: functional, cell-based; conditions: dose 500-1000 nM; procedure, shortened: as §1
[3] = molecular target: Bromodomain-containing protein 4 (Homo sapiens) (UniProt O60885); conditions: COLO 320, dose 500-1000 nM, time 24.0 hrs
HCT-116 [4] = experiment: Inhibition of colony formation in human HCT116 p53+/+ cells at 500 to 1000 nM by crystal violet staining analysis; type: functional, cell-based; conditions: dose 500-1000 nM; procedure, shortened: as §1
[5] = molecular target: Bromodomain-containing protein 4 (Homo sapiens) (UniProt O60885); conditions: HCT-116, dose 500-1000 nM, time 24.0 hrs
[6] = molecular target: Bromodomain-containing protein 4 (Homo sapiens) (UniProt O60885); conditions: LS174T, dose 500-1000 nM, time 24.0 hrs
DLD-1 = experiment: Inhibition of colony formation in human DLD-1 cells at 500 to 1000 nM by crystal violet staining analysis; type: functional, cell-based; conditions: dose 500-1000 nM; procedure, shortened: as §1
HT-29 = experiment: Inhibition of colony formation in human HT-29 cells at 500 to 1000 nM by crystal violet staining analysis; type: functional, cell-based; conditions: dose 500-1000 nM; procedure, shortened: as §1
SW480 = experiment: Inhibition of colony formation in human SW480 cells at 500 to 1000 nM by crystal violet staining analysis; type: functional, cell-based; conditions: dose 500-1000 nM; procedure, shortened: as §1
[7] = molecular target: Bromodomain-containing protein 4 (Homo sapiens) (UniProt O60885); conditions: DLD-1, dose 500-1000 nM, time 24.0 hrs
[8] = molecular target: Bromodomain-containing protein 4 (Homo sapiens) (UniProt O60885); conditions: LS174T, dose 500-1000 nM, time 24.0 hrs; remark: listed apart in the source
[9] = molecular target: Bromodomain-containing protein 4 (Homo sapiens) (UniProt O60885); conditions: HT-29, dose 500-1000 nM, time 24.0 hrs
LS174T = experiment: Inhibition of colony formation in human LS174T cells at 500 to 1000 nM by crystal violet staining analysis; type: functional, cell-based; conditions: dose 500-1000 nM; procedure, shortened: as §1
[10] = molecular target: Bromodomain-containing protein 4 (Homo sapiens) (UniProt O60885); conditions: HCT-116, dose 500-1000 nM, time 24.0 hrs; remark: listed apart in the source
[11] = molecular target: Bromodomain-containing protein 4 (Homo sapiens) (UniProt O60885); conditions: LS174T, dose 500-1000 nM, time 24.0 hrs; remark: listed apart in the source

Measured: inhibition

Cc1sc2c(c1C)C(c1ccc(Cl)cc1)=N[C@@H](CC(=O)OC(C)(C)C)c1nnc(C)n1-2
active: COLO 320 | [1] | HCT-116 [2] | [3] | HCT-116 [4] | [5] | [6] | DLD-1 | HT-29 | SW480 | [7] | [8] | [9] | LS174T | [10] | [11]

Source: ChEMBL document CHEMBL5712087, “Targeting bromodomain-containing protein 4 (BRD4) inhibits MYC expression in colorectal cancer cells” (Neoplasia, 2019)
